The values that follow come from ChEMBL document CHEMBL1139389, “Discovery of the Poly(ADP-ribose) polymerase (PARP) inhibitor 2-[(R)-2-methylpyrrolidin-2-yl]-1H-benzimidazole-4-carboxamide (ABT-888) for the treatment of cancer” (J Med Chem, 2009).

The target of data set [1] is Poly [ADP-ribose] polymerase 2 (Homo sapiens, UniProt Q9UGN5). In words: Inhibition of human recombinant PARP2.
For the next data set, the system named is MX1. In words: animal or person. As to conditions: Mus musculus, MX1, ip, 816 h, read-out: TGI.
Data set [2] is described as follows: Cmax in CD1 mouse at 10 mg/kg, po. Type of data set: ADME, organism-based. Further details: dose 10 mg/kg, route oral. As to conditions: in vivo. In a few lines:
(§1)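 Mouse PK: oral dose 10 mg/kg in 2.5% EtOH, 1 drop Tween-80, 25% PEG400 in PBS; iv dose 3 mg/kg in 2.5% EtOH, 5% DMSO, 1 drop Tween-80, 25% PEG400 in PBS. Oral bioavailability, iv half-life, oral AUC and Cmax derived from plasma profiles.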

A short description of data set [3]: AUC in CD1 mouse at 10 mg/kg, po. Type of data set: ADME, organism-based. Further details: dose 10 mg/kg, route oral. The following applies: plasma. The method in brief:
as §1

A short description of data set [4]: Oral bioavailability in CD1 mouse at 10 mg/kg. Type of data set: ADME, organism-based. As to conditions: in vivo. The method in brief: as §1
The nature of data set [5]: Half life in CD1 mouse at 3 mg/kg, iv. In kind it is ADME, organism-based. Further details: dose 3 mg/kg, route intravenous. The following applies: in vivo. The method in brief:
as §1

The nature of data set [6]: Clearance in cynomolgus monkey at 2.5 mg/kg. Type of data set: ADME, organism-based, Macaca fascicularis. Further details: dose 2.5 mg/kg. As to conditions: in vivo.
A short description of data set [7]: Volume of distribution at steady state in cynomolgus monkey at 2.5 mg/kg. Type of data set: ADME, organism-based, Macaca fascicularis. Further details: dose 2.5 mg/kg. As to conditions: in vivo, read-out: Vdss.
Data set [8] in a line: Clearance in Sprague-Dawley rat at 5 mg/kg. The following applies: in vivo. In kind it is ADME, organism-based. Further details: dose 5 mg/kg.
The nature of data set [9]: Oral bioavailability in cynomolgus monkey at 2.5 mg/kg. Type of data set: ADME, organism-based, Macaca fascicularis. As to conditions: in vivo.
Data set [10] can be described thus: Volume of distribution at steady state in Beagle dog at 2.5 mg/kg. In kind it is ADME, organism-based, Canis lupus familiaris. Further details: dose 2.5 mg/kg. The following applies: in vivo, read-out: Vdss.
Data set [11] in a line: Cmax in cynomolgus monkey at 2.5 mg/kg, po. Type of data set: ADME, organism-based, Macaca fascicularis. Further details: dose 2.5 mg/kg, route oral. As to conditions: in vivo.
The nature of data set [12]: Half life in Beagle dog at 2.5 mg/kg, iv. In kind it is ADME, organism-based, Canis lupus familiaris. Further details: dose 2.5 mg/kg, route intravenous. The following applies: in vivo.
The nature of data set [13]: AUC in cynomolgus monkey at 2.5 mg/kg, po. In kind it is ADME, organism-based, Macaca fascicularis. Further details: dose 2.5 mg/kg, route oral. The following applies: plasma.
Data set [14] is described as follows: Clearance in Beagle dog at 2.5 mg/kg. Type of data set: ADME, organism-based, Canis lupus familiaris. Further details: dose 2.5 mg/kg. The following applies: in vivo.
Data set [15] in a line: Oral bioavailability in Sprague-Dawley rat at 5 mg/kg. In kind it is ADME, organism-based. The following applies: in vivo.
Data set [16] in a line: Half life in Sprague-Dawley rat at 5 mg/kg, iv. In kind it is ADME, organism-based. The following applies: in vivo. Further details: dose 5 mg/kg, route intravenous.
Data set [17] is described as follows: Half life in cynomolgus monkey at 2.5 mg/kg, iv. Type of data set: ADME, organism-based, Macaca fascicularis. Further details: dose 2.5 mg/kg, route intravenous. As to conditions: in vivo.
Data set [18] in a line: Clearance in CD1 mouse at 10 mg/kg. In kind it is ADME, organism-based. Further details: dose 10 mg/kg. As to conditions: in vivo. In a few lines:
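Mouse pharmacokinetics. Oral dose of 10 mg/kg in 2.5% EtOH, 1 drop Tween-80 and 25% PEG400 in PBS. Intravenous dose of 3 mg/kg in 2.5% EtOH, 5% DMSO, 1 drop Tween-80 and 25% PEG400 in PBS.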

Data set [19] can be described thus: Volume of distribution at steady state in Sprague-Dawley rat at 5 mg/kg. In kind it is ADME, organism-based. Further details: dose 5 mg/kg. The following applies: in vivo, read-out: Vdss.
Data set [20] can be described thus: Cmax in Beagle dog at 2.5 mg/kg, po. Further details: dose 2.5 mg/kg, route oral. The following applies: in vivo. Type of data set: ADME, organism-based, Canis lupus familiaris.
The nature of data set [21]: Cmax in Sprague-Dawley rat at 5 mg/kg, po. As to conditions: in vivo. In kind it is ADME, organism-based. Further details: dose 5 mg/kg, route oral.
Data set [22] is described as follows: AUC in Beagle dog at 2.5 mg/kg, po. In kind it is ADME, organism-based, Canis lupus familiaris. Further details: dose 2.5 mg/kg, route oral. The following applies: plasma.
Data set [23] is described as follows: AUC in Sprague-Dawley rat at 5 mg/kg, po. Further details: dose 5 mg/kg, route oral. Type of data set: ADME, organism-based. As to conditions: plasma.
Data set [24] in a line: Volume of distribution at steady state in CD1 mouse at 10 mg/kg. In kind it is ADME, organism-based. Further details: dose 10 mg/kg. The following applies: in vivo, read-out: Vdss.
Data set [25] in a line: Oral bioavailability in Beagle dog at 2.5 mg/kg. In kind it is ADME, organism-based, Canis lupus familiaris. As to conditions: in vivo.
In data set [26] the test system is B16-F10. In words: Antitumor activity against mouse B16F10 cells xenografted in C57BL/6 mouse assessed as growth inhibition at 50 mg/kg/day, po after 14 days relative to control. In kind it is functional. The following applies: B16-F10, 336 h, read-out: TGI.
The subject of data set [27] is B16-F10. The data set can be described thus: Antitumor activity against mouse B16F10 cells xenografted in C57BL/6 mouse assessed as tumor volume at 50 mg/kg/day, po after 17 days. Type of data set: functional.
In data set [28] the test system is B16-F10. The data set can be described thus: Antitumor activity against mouse B16F10 cells xenografted in C57BL/6 mouse assessed as tumor volume at 50 mg/kg/day, po after 14 days. Type of data set: functional.

Sequence of Poly [ADP-ribose] polymerase 2 (Q9UGN5 whole entry): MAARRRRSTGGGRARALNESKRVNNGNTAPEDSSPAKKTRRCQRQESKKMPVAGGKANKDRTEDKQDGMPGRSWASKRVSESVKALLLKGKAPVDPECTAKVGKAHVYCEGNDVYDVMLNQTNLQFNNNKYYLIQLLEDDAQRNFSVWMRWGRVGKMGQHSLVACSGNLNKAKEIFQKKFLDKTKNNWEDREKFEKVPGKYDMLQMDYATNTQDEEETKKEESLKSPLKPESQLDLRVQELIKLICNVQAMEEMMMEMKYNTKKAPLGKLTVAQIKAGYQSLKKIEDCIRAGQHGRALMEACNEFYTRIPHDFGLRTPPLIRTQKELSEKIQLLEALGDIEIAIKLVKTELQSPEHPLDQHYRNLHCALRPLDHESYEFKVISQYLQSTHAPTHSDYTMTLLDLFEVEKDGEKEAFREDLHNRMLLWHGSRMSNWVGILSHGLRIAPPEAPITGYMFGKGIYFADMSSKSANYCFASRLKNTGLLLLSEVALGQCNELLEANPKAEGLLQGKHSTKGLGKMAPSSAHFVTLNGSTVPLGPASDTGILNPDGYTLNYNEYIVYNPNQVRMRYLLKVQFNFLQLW

In general, Ki refers to the equilibrium dissociation constant of an inhibitor or competing ligand from its target. For the molecule `CC1(c2nc3c(C(N)=O)cccc3[nH]2)CCNC1` (stereo unspecified), the Ki in data set [1] was 2 nM.

In the case of `O=P1(N(CCCl)CCCl)NCCCO1` (stereo unspecified) [CYCLOPHOSPHAMIDE ANHYDROUS], in the data set with MX1, the inhibition in vivo at 12.5 mg/kg/day is 73%.

As usually defined, the Cmax is the peak of the concentration-time curve. As a reminder, the AUC is concentration integrated over time. Usually bioavailability stands for the share of a dose that reaches the circulation, judged against a reference dose that is usually intravenous. Broadly, the half-life is the time needed for the level to fall by half in the phase considered. The molecule `CC(C)N1CCC(C)(c2nc3c(C(N)=O)cccc3[nH]2)C1` (stereo unspecified) showed a maximum concentration (Cmax) in data set [2] of 500 ng/mL. For the same molecule, in data set [3], the AUC came to 1000 ng·h/mL. Further, the bioavailability in data set [4] is 100%. Also, the half-life in [5] was 1.4 h.

On to `CN1CCCC1(C)c1nc2c(C(N)=O)cccc2[nH]1` (stereo unspecified), for which the Cmax in data set [2] worked out at 100 ng/mL. Besides, the AUC in [3] came to 200 ng·h/mL. Also, the bioavailability in [4] was 36%. Moreover, in data set [5], the half-life was 0.55 h.

On to `C[C@]1(c2nc3c(C(N)=O)cc(F)cc3[nH]2)CCCN1`, for which the Cmax in data set [2] is 1000 ng/mL. The same molecule displayed an AUC in data set [3] of 1500 ng·h/mL. The inhibition constant Ki in data set [1] turned out to be 4 nM. Moreover, in data set [4], the bioavailability stood at 100%. In data set [5], this molecule had a half-life of 0.5 h.

In general, clearance refers to a measure of how efficiently the substance is removed, as volume per time. For `C[C@@]1(c2nc3c(C(N)=O)cccc3[nH]2)CCCN1`, the clearance in data set [6] was 23.3 mL/min/kg; in data set [8], 33.3 mL/min/kg; in [14] it was 15 mL/min/kg; in data set [18], 103 mL/min/kg. For the same molecule, the Vd in data set [7] is 3 L/kg; in data set [10], 2.9 L/kg; in data set [19], 7.5 L/kg; in [24], 10.3 L/kg. In addition, the Cmax in data set [2] amounted to 800 ng/mL; in [11], 200 ng/mL; in data set [20], 500 ng/mL; in [21], 600 ng/mL. The bioavailability in data set [9] came out at 39%; in data set [15] it was 72%; in [4], 66%; in [25], 48%. Further, the AUC came out at 1100 ng·h/mL in data set [3], 700 ng·h/mL in data set [13], 1400 ng·h/mL in data set [22] and 1900 ng·h/mL in data set [23]. Moreover, the half-life in [12] is 2.2 h; in data set [16], 2.4 h; in data set [17], 1.5 h; in [5], 1.2 h.

Molecule `CC1(c2nc3c(C(N)=O)cccc3[nH]2)CCNCC1` returned a Cmax in data set [2] of 100 ng/mL. The same molecule registered an AUC in [3] of 400 ng·h/mL. Besides, in data set [1], the Ki was 2 nM. In data set [4], the bioavailability turned out to be 20%. The molecule also had a half-life in data set [5] of 1.2 h.

Consider `CC1(c2nc3c(C(N)=O)cccc3[nH]2)CCCCN1` (stereo unspecified), for which the Cmax in [2] turned out to be 500 ng/mL. The molecule also displayed an AUC in data set [3] of 1500 ng·h/mL. The bioavailability in [4] turned out to be 93%. In addition, in data set [5], the half-life is 1.5 h.

Turning to `Cn1nnc2c(C(N)=O)ncn2c1=O` [TEMOZOLOMIDE], in the data set on B16-F10 [26], the inhibition in vivo at 50 mg/kg/day was determined as 65%. Moreover, the Activity in the data set with B16-F10 [27] is listed as 2318 mm3; in the data set on B16-F10 [28] it was 1198 mm3.
